Laboratory results: article PMC6779328 (Bioorganic & medicinal chemistry, 2019)
Converted amounts (≈) assume the structure as drawn.

What was measured:
MRSA ATCC BAA-44 [1] = test: MIC by broth microdilution, MRSA BAA-44; format: cell-based, Staphylococcus aureus; conditions: MRSA BAA-44, compound alone
HeLa cells = test: HeLa growth inhibition; format: cell-based, human
MRSA-252 = test: MIC, MRSA-252; format: cell-based, Staphylococcus aureus
B.subtilis NR-607 = test: MIC, B.subtilis NR-607; format: cell-based
E.faecium HM-460 = test: MIC, E.faecium HM-460; format: cell-based
E.faecium 28977 = test: MIC, E.faecium 28977; format: cell-based
MSSA = test: MIC, MSSA; format: cell-based, S. aureus
MRSA ATCC BAA-44 [2] = test: Minimum re-sensitizing concentration; format: cell-based, Staphylococcus aureus; conditions: MRSA BAA-44, cefazolin
In short: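 MRSA ATCC BAA-44. The test compound was combined with cefazolin, and the minimum resensitizing concentration (MRC) was reported in μg/mL. MIC alone was determined by standard CLSI broth microdilution. MIC and MRC values were confirmed in triplicate. RMA activity was expressed as the ratio MIC/MRC.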

[3] = Staphylococcus aureus, ATCCBAA44|BAA44|MRSA

Compound: 1-((6-chloro-2-(6-chlorobenzo[d]thiazol-2-yl)-2,3,4,9-tetrahydro-1H-pyrido[3,4-b]indol-4-yl)methyl)guanidine hydrochloride [12g]
- MIC (MRSA ATCC BAA-44 [1]): 2 µg/mL
- GI50 (HeLa cells; 24 h): 14.1 µg/mL
- MIC (MRSA-252): 2 µg/mL
- MIC (B.subtilis NR-607): 2 µg/mL
- MIC (E.faecium HM-460): 4 µg/mL
- MIC (E.faecium 28977): 2 µg/mL
- MIC (MSSA): 0.5 µg/mL

Compound: 6-Chloro-N-[3-(trifluoromethyl)phenyl]-1,3,4,9-tetrahydro-2H-pyrido[3,4-b]indole-2-carbothioamide [5c]
- MIC (MRSA ATCC BAA-44 [1]): 2 µg/mL

Compound: Nc1cc(Cl)c2nc(N3CCc4c([nH]c5ccc(Cl)cc45)C3)sc2c1 [4ad, 4-Chloro-2-(6-chloro-1,3,4,9-tetrahydro-2H-pyrido[3,4-b]indol-2-yl)-1,3-benzothiazol-6-amine]
- RMA activity (in words) (MRSA ATCC BAA-44 [2]): good RMA activities

Compound: Cl.NCC(=O)Nc1cc(Cl)c2nc(N3CCc4c([nH]c5ccc(Cl)cc45)C3)sc2c1 [4ae, 2-amino-N-(4-chloro-2-(6-chloro-1,3,4,9-tetrahydro-2H-pyrido[3,4-b]indol-2-yl)benzo[d]thiazol-6-yl)acetamide hydrochloride]
- antibacterial activity, MIC (in words) (MRSA ATCC BAA-44 [1]): excellent MICs

Compound: FC(F)(F)c1cccc2sc(N3CCc4c([nH]c5ccc(Cl)cc45)C3)nc12 [4af, 6-Chloro-2-[4-(trifluoromethyl)-1,3-benzothiazol-2-yl]-2,3,4,9-tetrahydro-1H-pyrido[3,4-b]indole]
- RMA activity (in words) (MRSA ATCC BAA-44 [2]): good RMA activities
- GI50 worse than R^9-Cl analog 4w (HeLa cells): 3 fold

Compound: CNc1cc(C(F)(F)F)c2nc(N3CCc4c([nH]c5ccc(Cl)cc45)C3)sc2c1 [4ai, 2-(6-Chloro-1,3,4,9-tetrahydro-2H-pyrido[3,4-b]indol-2-yl)-N-methyl-4-(trifluoromethyl)-1,3-benzothiazol-6-amine]
- RMA activity (in words) (MRSA ATCC BAA-44 [2]): good RMA activities

Compound: Cl.NCCNc1cc(C(F)(F)F)c2nc(N3CCc4c([nH]c5ccc(Cl)cc45)C3)sc2c1 [4aj, N1-(2-(6-chloro-1,3,4,9-tetrahydro-2H-pyrido[3,4-b]indol-2-yl)-4-(trifluoromethyl)benzo[d]thiazol-6-yl)ethane-1,2-diamine hydrochloride]
- antibacterial activity, MIC (in words) (MRSA ATCC BAA-44 [1]): excellent MICs

Compound: Clc1ccc2[nH]c3c(c2c1)CCN(c1nc2ccccc2s1)C3 [4b, 2-(1,3-Benzothiazol-2-yl)-6-chloro-2,3,4,9-tetrahydro-1H-pyrido[3,4-b]indole]
- RMA activity (in words) (MRSA ATCC BAA-44 [2]): no RMA activity

Compound: Cc1ccc2nc(N3CCc4c([nH]c5ccc(Cl)cc45)C3)sc2c1 [4c, 6-Chloro-2-(6-methyl-1,3-benzothiazol-2-yl)-2,3,4,9-tetrahydro-1H-pyrido[3,4-b]indole]
- RMA activity (in words) (MRSA ATCC BAA-44 [2]): no RMA activity

Compound: Clc1ccc2[nH]c3c(c2c1)CCN(c1nc2ncccc2s1)C3 [4d, 6-Chloro-2-([1,3]thiazolo[4,5-b]pyridin-2-yl)-2,3,4,9-tetrahydro-1H-pyrido[3,4-b]indole]
- RMA activity (in words) (MRSA ATCC BAA-44 [2]): abolished

Compound: FC(F)(F)c1cnc2nc(N3CCc4c([nH]c5ccc(Cl)cc45)C3)sc2c1 [4e, 6-Chloro-2-[6-(trifluoromethyl)[1,3]thiazolo[4,5-b]pyridin-2-yl]-2,3,4,9-tetrahydro-1H-pyrido[3,4-b]indole]
- RMA activity (in words) (MRSA ATCC BAA-44 [2]): abolished

Compound: CCOC(=O)C1c2[nH]c3ccc(Cl)cc3c2CCN1c1nc2ccc(Cl)cc2s1 (stereo not shown) [4l, Ethyl 6-chloro-2-(6-chloro-1,3-benzothiazol-2-yl)-2,3,4,9-tetrahydro-1H-pyrido[3,4-b]indole-1-carboxylate]
- RMA activity (in words) (MRSA ATCC BAA-44 [2]): abolished

Compound: COC(=O)C1Cc2c([nH]c3ccc(Cl)cc23)CN1c1nc2ccc(Cl)cc2s1 (stereo not shown) [4m, Methyl 6-chloro-2-(6-chloro-1,3-benzothiazol-2-yl)-2,3,4,9-tetrahydro-1H-pyrido[3,4-b]indole-3-carboxylate]
- MIC (MRSA ATCC BAA-44 [1]): >64 µg/mL
- RMA activity (in words) (MRSA ATCC BAA-44 [2]): abolished

Compound: CCn1c2c(c3cc(Cl)ccc31)CCN(c1nc3ccc(Cl)cc3s1)C2 [4o, 6-Chloro-2-(6-chloro-1,3-benzothiazol-2-yl)-9-ethyl-2,3,4,9-tetrahydro-1H-pyrido[3,4-b]indole]
- RMA activity (in words) (MRSA ATCC BAA-44 [2]): abolished

Compound: Clc1ccc2[nH]c3c(c2c1)CCN(c1nc2ccc(Br)cc2s1)C3 [4p, 2-(6-Bromo-1,3-benzothiazol-2-yl)-6-chloro-2,3,4,9-tetrahydro-1H-pyrido[3,4-b]indole]
- RMA activity (in words) (MRSA ATCC BAA-44 [2]): retained the RMA activity

Compound: FC(F)(F)Oc1ccc2nc(N3CCc4c([nH]c5ccc(Cl)cc45)C3)sc2c1 [4t, 6-Chloro-2-[6-(trifluoromethoxy)-1,3-benzothiazol-2-yl]-2,3,4,9-tetrahydro-1H-pyrido[3,4-b]indole]
- RMA activity (in words) (MRSA ATCC BAA-44 [2]): lost the RMA activity completely

Compound: Clc1ccc2[nH]c3c(c2c1)CCN(c1nc2cccc(Cl)c2s1)C3 [4u, 6-Chloro-2-(7-chloro-1,3-benzothiazol-2-yl)-2,3,4,9-tetrahydro-1H-pyrido[3,4-b]indole]
- RMA activity (in words) (MRSA ATCC BAA-44 [2]): reduced RMA activity

Compound: Clc1ccc2sc(N3CCc4c([nH]c5ccc(Cl)cc45)C3)nc2c1 [4v, 6-Chloro-2-(5-chloro-1,3-benzothiazol-2-yl)-2,3,4,9-tetrahydro-1H-pyrido[3,4-b]indole]
- RMA activity (in words) (MRSA ATCC BAA-44 [2]): no RMA activity

Compound: Clc1ccc2[nH]c3c(c2c1)CCN(c1nc2c(Cl)cccc2s1)C3 [4w, 6-Chloro-2-(4-chloro-1,3-benzothiazol-2-yl)-2,3,4,9-tetrahydro-1H-pyrido[3,4-b]indole]
- RMA activity (in words) (MRSA ATCC BAA-44 [2]): maintained similar RMA activity

Compound: Clc1cc(Cl)c2nc(N3CCc4c([nH]c5ccc(Cl)cc45)C3)sc2c1 [4x, 6-Chloro-2-(4,6-dichloro-1,3-benzothiazol-2-yl)-2,3,4,9-tetrahydro-1H-pyrido[3,4-b]indole]
- antibacterial activity, MIC (in words) (MRSA ATCC BAA-44 [1]): excellent MICs

Compound: Clc1ccc2[nH]c3c(c2c1)CCN(c1nc2c(Cl)c(Cl)c(Cl)cc2s1)C3 [4y, 6-Chloro-2-(4,5,6-trichloro-1,3-benzothiazol-2-yl)-2,3,4,9-tetrahydro-1H-pyrido[3,4-b]indole]
- antibacterial activity, MIC (in words) (MRSA ATCC BAA-44 [1]): excellent MICs

Compound: Cc1nnc(SCC2=C(C(=O)O)N3C(=O)[C@@H](NC(=O)Cn4cnnn4)[C@H]3SC2)s1 [Cefazolin, reference compound]
- MIC (MRSA ATCC BAA-44 [1]; [3]): 256 µg/mL (≈ 563 µM)

Compound: CO/N=C(\C(=O)N[C@@H]1C(=O)N2C(C(=O)O)=C(COC(N)=O)CS[C@H]12)c1ccco1 [Cefuroxime, reference compound]
- MIC (MRSA ATCC BAA-44 [1]): 256 µg/mL (≈ 603 µM)
- MIC (MRSA ATCC BAA-44 [1]; [3]): 128 µg/mL (≈ 302 µM)

Compound: O=C(O)C1CN(c2nc3ccc(Cl)cc3s2)Cc2[nH]c3ccc(Cl)cc3c21 (stereo not shown) [compound 8, 6-Chloro-2-(6-chlorobenzo[d]thiazol-2-yl)-2,3,4,9-tetrahydro-1H-pyrido[3,4-b]indole-4-carboxylic acid]
- RMA activity (in words) (MRSA ATCC BAA-44 [2]): significantly decreased or abolished

Compound: CN(C)C(=O)C1CN(c2nc3ccc(Cl)cc3s2)Cc2[nH]c3ccc(Cl)cc3c21 (stereo not shown) [compound 9, 6-Chloro-2-(6-chlorobenzo[d]thiazol-2-yl)-N,N-dimethyl-2,3,4,9-tetrahydro-1H-pyrido[3,4-b]indole-4-carboxamide]
- RMA activity (in words) (MRSA ATCC BAA-44 [2]): significantly decreased or abolished
